In ChEMBL document CHEMBL1177643, “Synthesis, DNA-binding ability and anticancer activity of benzothiazole/benzoxazole-pyrrolo[2,1-c][1,4]benzodiazepine conjugates” (Bioorg Med Chem, 2010):

Legend:
Calf thymus DNA = test: Binding affinity to calf thymus duplex-form DNA assessed as melting temperature at 1:5 compound/DNA ratio after 18 hrs; assay type: nucleic-acid assay; details: Bos taurus
HL-60 = test: Growth inhibition of human HL-60(TB) cells after 48 hrs by sulforhodamine B assay; assay type: functional; details: HL-60, 48 h
Method in brief: (§1)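 Panel of 60 human cancer cell lines; for each compound, dose–response curves per cell line measured at a minimum of five concentrations at 10-fold dilutions. Cells exposed continuously to drug for 48 h, and growth was read out by sulforhodamine B staining.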

NCI-H23 = test: Growth inhibition of human NCI-H23 cells after 48 hrs by sulforhodamine B assay; assay type: functional; details: NCI-H23, 48 h; method in brief: as §1
EKVX = test: Growth inhibition of human EKVX cells after 48 hrs by sulforhodamine B assay; assay type: functional
Method in brief: (§2)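 Dose–response in each cell line over at least five concentrations at 10-fold dilutions, with 48 h continuous exposure and sulforhodamine B read-out.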

SK-OV-3 = test: Growth inhibition of human SKOV3 cells after 48 hrs by sulforhodamine B assay; assay type: functional; details: SK-OV-3, 48 h; method in brief: as §1
UACC-62 = test: Growth inhibition of human UACC62 cells after 48 hrs by sulforhodamine B assay; assay type: functional; details: UACC-62, 48 h; method in brief: as §1
RXF 393 = test: Growth inhibition of human RXF393 cells after 48 hrs by sulforhodamine B assay; assay type: functional; details: RXF 393, 48 h; method in brief: as §1
DU-145 = test: Growth inhibition of human DU145 cells after 48 hrs by sulforhodamine B assay; assay type: functional; details: DU-145, 48 h; method in brief: as §2
K562 = test: Growth inhibition of human K562 cells after 48 hrs by sulforhodamine B assay; assay type: functional; details: K562, 48 h; method in brief: as §1
SW-620 = test: Growth inhibition of human SW620 cells after 48 hrs by sulforhodamine B assay; assay type: functional; details: SW-620, 48 h; method in brief: as §1
CAKI-1 = test: Growth inhibition of human Caki1 cells after 48 hrs by sulforhodamine B assay; assay type: functional; details: CAKI-1, 48 h; method in brief: as §2
HOP-62 = test: Growth inhibition of human HOP62 cells after 48 hrs by sulforhodamine B assay; assay type: functional; details: HOP-62, 48 h; method in brief: as §1
SF-295 = test: Growth inhibition of human SF295 cells after 48 hrs by sulforhodamine B assay; assay type: functional; details: SF-295, 48 h; method in brief: as §1
M14 = test: Growth inhibition of human M14 cells after 48 hrs by sulforhodamine B assay; assay type: functional; details: M14, 48 h; method in brief: as §1
NCI-H522 = test: Growth inhibition of human NCI-H522 cells after 48 hrs by sulforhodamine B assay; assay type: functional; details: NCI-H522, 48 h; method in brief: as §1
SK-MEL-5 = test: Growth inhibition of human SK-MEL-5 cells after 48 hrs by sulforhodamine B assay; assay type: functional; details: SK-MEL-5, 48 h; method in brief: as §1
OVCAR-4 = test: Growth inhibition of human OVCAR4 cells after 48 hrs by sulforhodamine B assay; assay type: functional; details: OVCAR-4, 48 h; method in brief: as §1
MCF7 = test: Growth inhibition of human MCF7 cells after 48 hrs by sulforhodamine B assay; assay type: functional; details: MCF7, 48 h; method in brief: as §1
786-0 = test: Growth inhibition of human 786-0 cells after 48 hrs by sulforhodamine B assay; assay type: functional; details: 786-0, 48 h; method in brief: as §2
MOLT-4 = test: Growth inhibition of human MOLT4 cells after 48 hrs by sulforhodamine B assay; assay type: functional; details: MOLT-4, 48 h; method in brief: as §1
U-251 = test: Growth inhibition of human U251 cells after 48 hrs by sulforhodamine B assay; assay type: functional; details: U-251, 48 h; method in brief: as §1
NCI-H460 = test: Growth inhibition of human NCI-H460 cells after 48 hrs by sulforhodamine B assay; assay type: functional; details: NCI-H460, 48 h; method in brief: as §1
CCRF-CEM = test: Growth inhibition of human CCRF-CEM cells after 48 hrs by sulforhodamine B assay; assay type: functional; method in brief: as §2
[1] = Growth inhibition of human […] cells after 48 hrs by sulforhodamine B assay; assay type: functional; method in brief: as §1
UO-31 = test: Growth inhibition of human UO31 cells after 48 hrs by sulforhodamine B assay; assay type: functional; details: UO-31, 48 h; method in brief: as §1
COLO 205 = test: Growth inhibition of human COLO205 cells after 48 hrs by sulforhodamine B assay; assay type: functional; details: COLO 205, 48 h; method in brief: as §2
A498 = test: Growth inhibition of human A498 cells after 48 hrs by sulforhodamine B assay; assay type: functional; details: A498, 48 h; method in brief: as §2
TK-10 = test: Growth inhibition of human TK10 cells after 48 hrs by sulforhodamine B assay; assay type: functional; details: TK-10, 48 h; method in brief: as §1
NCI/ADR-RES = test: Growth inhibition of human NCI/ADR-RES cells after 48 hrs by sulforhodamine B assay; assay type: functional; method in brief: as §1
ACHN = test: Growth inhibition of human ACHN cells after 48 hrs by sulforhodamine B assay; assay type: functional; method in brief: as §2
PC-3 = test: Growth inhibition of human PC3 cells after 48 hrs by sulforhodamine B assay; assay type: functional; details: PC-3, 48 h; method in brief: as §1
UACC-257 = test: Growth inhibition of human UACC257 cells after 48 hrs by sulforhodamine B assay; assay type: functional; details: UACC-257, 48 h; method in brief: as §1
T47D = test: Growth inhibition of human T47D cells after 48 hrs by sulforhodamine B assay; assay type: functional; method in brief: as §1
OVCAR-5 = test: Growth inhibition of human OVCAR5 cells after 48 hrs by sulforhodamine B assay; assay type: functional; details: OVCAR-5, 48 h; method in brief: as §1
SK-MEL-28 = test: Growth inhibition of human SK-MEL-28 cells after 48 hrs by sulforhodamine B assay; assay type: functional; details: SK-MEL-28, 48 h; method in brief: as §1
HCT-15 = test: Growth inhibition of human HCT15 cells after 48 hrs by sulforhodamine B assay; assay type: functional; details: HCT-15, 48 h; method in brief: as §1
LOX IMVI = test: Growth inhibition of human LOXIMVI cells after 48 hrs by sulforhodamine B assay; assay type: functional; method in brief: as §1
NCI-H226 = test: Growth inhibition of human NCI-H226 cells after 48 hrs by sulforhodamine B assay; assay type: functional; details: NCI-H226, 48 h; method in brief: as §1
MDA-MB-435 = test: Growth inhibition of human MDA-MB-435 cells after 48 hrs by sulforhodamine B assay; assay type: functional; details: MDA-MB-435, 48 h; method in brief: as §1
KM12 = test: Growth inhibition of human KM12 cells after 48 hrs by sulforhodamine B assay; assay type: functional; details: KM12, 48 h; method in brief: as §1
SF-539 = test: Growth inhibition of human SF539 cells after 48 hrs by sulforhodamine B assay; assay type: functional; details: SF-539, 48 h; method in brief: as §1
Malme-3M = test: Growth inhibition of human MALME-3M cells after 48 hrs by sulforhodamine B assay; assay type: functional; method in brief: as §1
HCT-116 = test: Growth inhibition of human HCT116 cells after 48 hrs by sulforhodamine B assay; assay type: functional; details: HCT-116, 48 h; method in brief: as §1
MDA-MB-231 = test: Growth inhibition of human MDA-MB-231 cells after 48 hrs by sulforhodamine B assay; assay type: functional; details: MDA-MB-231, 48 h; method in brief: as §1
BT-549 = test: Growth inhibition of human BT549 cells after 48 hrs by sulforhodamine B assay; assay type: functional; details: BT-549, 48 h; method in brief: as §2
HOP-92 = test: Growth inhibition of human HOP92 cells after 48 hrs by sulforhodamine B assay; assay type: functional; details: HOP-92, 48 h; method in brief: as §1
A549 = test: Growth inhibition of human A549 cells after 48 hrs by sulforhodamine B assay; assay type: functional; details: A549, 48 h; method in brief: as §2
SF-268 = test: Growth inhibition of human SF268 cells after 48 hrs by sulforhodamine B assay; assay type: functional; details: SF-268, 48 h; method in brief: as §1
SN12C = test: Growth inhibition of human SN12C cells after 48 hrs by sulforhodamine B assay; assay type: functional; method in brief: as §1
NCI-H322M = test: Growth inhibition of human NCI-H322M cells after 48 hrs by sulforhodamine B assay; assay type: functional; method in brief: as §1
SNB-75 = test: Growth inhibition of human SNB75 cells after 48 hrs by sulforhodamine B assay; assay type: functional; details: SNB-75, 48 h; method in brief: as §1
IGROV-1 = test: Growth inhibition of human IGROV1 cells after 48 hrs by sulforhodamine B assay; assay type: functional; details: IGROV-1, 48 h; method in brief: as §1
SNB-19 = test: Growth inhibition of human SNB19 cells after 48 hrs by sulforhodamine B assay; assay type: functional; details: SNB-19, 48 h; method in brief: as §1
HCC 2998 = test: Growth inhibition of human HCC2998 cells after 48 hrs by sulforhodamine B assay; assay type: functional; details: HCC 2998, 48 h; method in brief: as §1
SR = test: Growth inhibition of human SR cells after 48 hrs by sulforhodamine B assay; assay type: functional; method in brief: as §1
SK-MEL-2 = test: Growth inhibition of human SK-MEL-2 cells after 48 hrs by sulforhodamine B assay; assay type: functional; details: SK-MEL-2, 48 h; method in brief: as §1
OVCAR-8 = test: Growth inhibition of human OVCAR8 cells after 48 hrs by sulforhodamine B assay; assay type: functional; details: OVCAR-8, 48 h; method in brief: as §1
OVCAR-3 = test: Growth inhibition of human OVCAR-3 cells after 48 hrs by sulforhodamine B assay; assay type: functional; details: OVCAR-3, 48 h; method in brief: as §1
Hs-578T = test: Growth inhibition of human Hs 578T cells after 48 hrs by sulforhodamine B assay; assay type: functional; method in brief: as §1
HT-29 = test: Growth inhibition of human HT-29 cells after 48 hrs by sulforhodamine B assay; assay type: functional; details: HT-29, 48 h; method in brief: as §1

SMILES: COc1cc2c(cc1OCCCCCOc1ccc(-c3nc4ccccc4o3)cc1)N=C[C@@H]1CCCN1C2=O
- ΔTm (Calf thymus DNA): 4.3 °C

SMILES: COc1cc2c(cc1OCCCCC(=O)Nc1ccc(-c3nc4ccc(F)cc4s3)cc1)N=C[C@@H]1CCCN1C2=O
- ΔTm (Calf thymus DNA): 2.3 °C

SMILES: COc1cc2c(cc1OCCCCCOc1ccc(-c3nc4ccccc4s3)cc1)N=C[C@@H]1CCCN1C2=O
- GI50 (HL-60): 562 nM
- GI50 (NCI-H23): 891 nM
- GI50 (EKVX): 1550 nM
- GI50 (SK-OV-3): 2570 nM
- GI50 (UACC-62): 1170 nM
- GI50 (RXF 393): 200 nM
- GI50 (DU-145): 355 nM
- GI50 (K562): 363 nM
- ΔTm (Calf thymus DNA): 4.3 °C
- GI50 (SW-620): 1020 nM
- GI50 (CAKI-1): 513 nM
- GI50 (HOP-62): 407 nM
- GI50 (SF-295): 776 nM
- GI50 (M14): 324 nM
- GI50 (NCI-H522): 550 nM
- GI50 (SK-MEL-5): 339 nM
- GI50 (OVCAR-4): 2140 nM
- GI50 (MCF7): 331 nM
- GI50 (786-0): 263 nM
- GI50 (MOLT-4): 282 nM
- GI50 (U-251): 457 nM
- GI50 (NCI-H460): 347 nM
- GI50 (CCRF-CEM): 269 nM
- GI50 [1]: 398 nM
- GI50 (UO-31): 724 nM
- GI50 (COLO 205): 389 nM
- GI50 (A498): 2240 nM
- GI50 (TK-10): 3470 nM
- GI50 (NCI/ADR-RES): 1120 nM
- GI50 (ACHN): 1100 nM
- GI50 (PC-3): 234 nM
- GI50 (UACC-257): 2240 nM
- GI50 (T47D): 234 nM
- GI50 (OVCAR-5): 661 nM
- GI50 (SK-MEL-28): 3890 nM
- GI50 (HCT-15): 933 nM
- GI50 (LOX IMVI): 240 nM
- GI50 (NCI-H226): 1510 nM
- GI50 (MDA-MB-435): 1380 nM
- GI50 (KM12): 1550 nM
- GI50 (SF-539): 479 nM
- GI50 (Malme-3M): 1230 nM
- GI50 (HCT-116): 347 nM
- GI50 (MDA-MB-231): 263 nM
- GI50 (BT-549): 229 nM
- GI50 (HOP-92): 269 nM
- GI50 (A549): 2570 nM
- GI50 (SF-268): 3240 nM
- GI50 (SN12C): 813 nM
- GI50 (NCI-H322M): 1950 nM
- GI50 (SNB-75): 1200 nM
- GI50 (IGROV-1): 2690 nM
- GI50 (SNB-19): 2950 nM
- GI50 (HCC 2998): 631 nM
- GI50 (SR): 19.1 nM
- GI50 (SK-MEL-2): 1550 nM
- GI50 (OVCAR-8): 813 nM
- GI50 (OVCAR-3): 741 nM
- GI50 (Hs-578T): 1320 nM
- GI50 (HT-29): 457 nM
